ChEMBL document CHEMBL4000211, “Discovery of novel polycyclic spiro-fused carbocyclicoxindole-based anticancer agents” (Eur J Med Chem, 2017)
The source made the active and inactive calls. The rule behind the calls is not given here.

Assays:
HCT-116 [1] = test: Induction of apoptosis in human HCT116 cells assessed as late apoptotic cells at 12.5 uM after 24 hrs by annexin V-FITC/propidium iodide staining-based flow cytometric method (reference value: 2.77%); assay type: functional
HCT-116 [2] = test: Induction of apoptosis in human HCT116 cells assessed as early apoptotic cells at 12.5 uM after 24 hrs by annexin V-FITC/propidium iodide staining-based flow cytometric method (reference value: 1.9%); assay type: functional
HCT-116 [3] = test: Induction of apoptosis in human HCT116 cells assessed as cell shrinkage at 7.5 to 12.5 uM after 24 hrs by inverted microscopic method; assay type: functional, cell-based
Outline: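 HCT116 at 1×10⁵/well grown 24 h, then treated 24 h (0, 7.5, 10, 12.5). Cells rinsed in PBS and fixed in 75% ethanol. Morphology was examined by inverted microscopy, then cells were stained with Hoechst 33342 for fluorescence microscopy of nuclei.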

HCT-116 [4] = test: Cell cycle arrest in human HCT116 cells assessed as accumulation at S phase at 7.5 uM after 24 hrs by propidium iodide staining-based flow cytometric method (reference value: 36.43%); assay type: functional
HCT-116 [5] = test: Induction of apoptosis in human HCT116 cells assessed as necrotic cells at 7.5 uM after 48 hrs by annexin V-FITC/propidium iodide staining-based flow cytometric method (reference value: 2.29%); assay type: functional
Outline: (§1)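 HCT116 cells seeded at 1×10⁶ cells/mL in 6-well plates for 24 h, then exposed to 0, 7.5, 10 or 12.5 μM for a further 24 h or 48 h. Cells washed twice in PBS, then stained with Annexin V-FITC plus PI (100 μg/mL stock) in binding buffer (10 mM HEPES, pH 7.4, 2.5 mM CaCl₂) for 30 min at room temperature in the dark. Early and late apoptotic fractions gated by flow cytometry.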

CT26 = test: Antiproliferative activity against mouse CT26 cells after 48 hrs by MTT assay; assay type: functional, cell-based; conditions: CT26, 48 h
Outline: (§2)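 Cells seeded at 3×10³/well and grown 24 h, then exposed 48 h to six final concentrations, twofold steps down from 30. MTT (5 mg/mL) was added for 2–4 h at 37 °C. Supernatant was removed, formazan dissolved in DMSO, and OD read at 570 nm. Results are given as IC50, or as percent inhibition where IC50 exceeds the top concentration. At least three runs.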

HCT-116 [6] = test: Cell cycle arrest in human HCT116 cells assessed as accumulation at G1 phase at 10 uM after 48 hrs by propidium iodide staining-based flow cytometric method (reference value: 40.75%); assay type: functional
HCT-116 [7] = test: Induction of apoptosis in human HCT116 cells assessed as necrotic cells at 12.5 uM after 48 hrs by annexin V-FITC/propidium iodide staining-based flow cytometric method (reference value: 2.29%); assay type: functional; outline: as §1
HCT-116 [8] = test: Cell cycle arrest in human HCT116 cells assessed as accumulation at S phase at 10 uM after 24 hrs by propidium iodide staining-based flow cytometric method (reference value: 36.43%); assay type: functional
[9] = target: E3 ubiquitin-protein ligase Mdm2 (Homo sapiens) (UniProt Q00987); test: Inhibition of MDM2-mediated p53 degradation in human HCT116 cells assessed as increase in p53 levels at 7.5 to 12.5 uM after 24 hrs by Western blot method; assay type: cell-based
E3 ubiquitin-protein ligase Mdm2 (Homo sapiens), sequence (Q00987 whole entry, looked up): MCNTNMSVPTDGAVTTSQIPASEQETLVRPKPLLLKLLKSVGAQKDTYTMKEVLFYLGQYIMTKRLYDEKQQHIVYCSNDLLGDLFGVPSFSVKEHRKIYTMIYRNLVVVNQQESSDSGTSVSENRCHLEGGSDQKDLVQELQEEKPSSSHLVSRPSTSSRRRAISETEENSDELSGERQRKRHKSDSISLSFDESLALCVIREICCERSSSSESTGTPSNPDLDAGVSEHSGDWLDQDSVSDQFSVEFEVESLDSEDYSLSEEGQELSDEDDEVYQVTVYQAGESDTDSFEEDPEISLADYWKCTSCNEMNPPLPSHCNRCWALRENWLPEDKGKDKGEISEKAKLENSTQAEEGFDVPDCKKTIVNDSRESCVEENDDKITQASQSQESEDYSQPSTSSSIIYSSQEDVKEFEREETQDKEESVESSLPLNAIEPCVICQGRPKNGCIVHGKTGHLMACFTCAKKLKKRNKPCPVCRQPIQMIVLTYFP
Outline: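 Treated HCT116 cells lysed on ice in RIPA buffer with 1% protease inhibitor cocktail. Lysates cleared at 13000 g for 20 min at 4 °C and protein measured by BCA. Equal protein amounts run on SDS-PAGE, transferred to PVDF and probed with primary then HRP secondary antibodies. Bands detected by enhanced chemiluminescence; 24 h treatment.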

HCT-116 [10] = test: Cell cycle arrest in human HCT116 cells assessed as accumulation at G1 phase at 7.5 uM after 48 hrs by propidium iodide staining-based flow cytometric method (reference value: 40.75%); assay type: functional
HCT-116 [11] = test: Induction of apoptosis in human HCT116 cells assessed as necrotic cells at 10 uM after 48 hrs by annexin V-FITC/propidium iodide staining-based flow cytometric method (reference value: 2.29%); assay type: functional
HCT-116 [12] = test: Cell cycle arrest in human HCT116 cells assessed as accumulation at sub G1 phase at 10 uM after 48 hrs by propidium iodide staining-based flow cytometric method (reference value: 0.86%); assay type: functional
HCT-116 [13] = test: Induction of apoptosis in human HCT116 cells assessed as late apoptotic cells at 7.5 uM after 48 hrs by annexin V-FITC/propidium iodide staining-based flow cytometric method (reference value: 1.06%); assay type: functional
HCT-116 [14] = test: Antiproliferative activity against human HCT116 cells after 48 hrs by MTT assay; assay type: functional, cell-based; conditions: HCT-116, 48 h; outline: as §2
HCT-116 [15] = test: Induction of apoptosis in human HCT116 cells assessed as reduction in cell volume at 7.5 to 12.5 uM after 24 hrs by Hoechst 33342 staining-based fluorescence microscopic method; assay type: functional
Outline: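 HCT116 cells (1×10⁵/well) cultured 24 h, then exposed to 0, 7.5, 10 or 12.5 μM (final) for 24 h. Rinsed in PBS, fixed in 75% ethanol and checked by inverted microscopy. Then stained with Hoechst 33342 (2 μg/mL in PBS) and scored for apoptotic nuclear morphology under fluorescence microscopy.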

HCT-116 [16] = test: Cell cycle arrest in human HCT116 cells assessed as accumulation at G2 phase at 7.5 uM after 24 hrs by propidium iodide staining-based flow cytometric method (reference value: 26.10%); assay type: functional
A2780S = test: Antiproliferative activity against human A2780S cells at 15 uM after 48 hrs by MTT assay relative to control; assay type: functional; outline: as §2
HCT-116 [17] = test: Cell cycle arrest in human HCT116 cells assessed as accumulation at G1 phase at 7.5 uM after 24 hrs by propidium iodide staining-based flow cytometric method (reference value: 43.79%); assay type: functional
A2780/Taxol = test: Antiproliferative activity against human A2780T cells after 48 hrs by MTT assay; assay type: functional, cell-based; outline: as §2
HCT-116 [18] = test: Cell cycle arrest in human HCT116 cells assessed as accumulation at G1 phase at 10 uM after 24 hrs by propidium iodide staining-based flow cytometric method (reference value: 43.79%); assay type: functional
HCT-116 [19] = test: Induction of apoptosis in human HCT116 cells assessed as necrotic cells at 7.5 uM after 24 hrs by annexin V-FITC/propidium iodide staining-based flow cytometric method (reference value: 1.85%); assay type: functional; outline: as §1
HCT-116 [20] = test: Cell cycle arrest in human HCT116 cells assessed as accumulation at G2 phase at 10 uM after 48 hrs by propidium iodide staining-based flow cytometric method (reference value: 31.27%); assay type: functional
HCT-116 [21] = test: Induction of apoptosis in human HCT116 cells assessed as late apoptotic cells at 10 uM after 48 hrs by annexin V-FITC/propidium iodide staining-based flow cytometric method (reference value: 1.06%); assay type: functional
HCT-116 [22] = test: Induction of apoptosis in human HCT116 cells assessed as late apoptotic cells at 7.5 uM after 24 hrs by annexin V-FITC/propidium iodide staining-based flow cytometric method (reference value: 2.77%); assay type: functional
HCT-116 [23] = test: Induction of apoptosis in human HCT116 cells assessed as viable cells at 12.5 uM after 48 hrs by annexin V-FITC/propidium iodide staining-based flow cytometric method (reference value: 95.05%); assay type: functional; conditions: HCT-116, 48 h, read-out: Activity; outline: as §1

`C[C@@H]1Oc2ccc3ccccc3c2[C@@H]2[C@@H]1C=C(C=O)[C@@H](C)[C@]21C(=O)Nc2ccccc21` was tested, and the Activity (HCT-116 [1]) was 17.98%, the Activity (HCT-116 [2]) was 33.2% and the Activity (HCT-116 [3]) was “Active”. The Activity (HCT-116 [4]) was 32.56%, the Activity (HCT-116 [5]) was 2.02% and the IC50 (CT26) was 9.5 µM. For the same molecule, the Activity (HCT-116 [6]) was 82.32%, the Activity (HCT-116 [7]) was 5.28% and the Activity (HCT-116 [8]) was 7.13%. The inhibition [9] was “Active”, the Activity (HCT-116 [10]) was 49.85% and the Activity (HCT-116 [11]) was 2.82%. It also gave an Activity (HCT-116 [12]) of 32.93%, an Activity (HCT-116 [13]) of 2.09% and an IC50 (HCT-116 [14]) of 8.6 µM. For the same molecule, the Activity (HCT-116 [15]) was “Active”, the Activity (HCT-116 [16]) was 28.5% and the inhibition at 15 µM (A2780S) was 61.7 to 72.4%. For the same molecule, the Activity (HCT-116 [17]) was 46.1%, the IC50 (A2780/Taxol) was 23.4 µM and the Activity (HCT-116 [18]) was 75.18%. The Activity (HCT-116 [19]) was 1.6%, the Activity (HCT-116 [20]) was 18.42% and the Activity (HCT-116 [21]) was 8.18%. It also gave an Activity (HCT-116 [22]) of 4.71% and a viability at 12.5 µM (HCT-116 [23]) of 28.6%.
